B1: Osa-1-4 twister ribozyme (parent)
chain: CCGCCUAACACUGCCAAUGCCGGUCCCAAGCCCGGAUAAAAGUGGAGGGGGCGG

This data set covers variants of B1. The experiment in a line: self-cleavage, relative activity (ratio to wild type); higher = more cleavage; co-transcriptional. The method, boiled down:
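A DNA template was synthesised for a 54-nucleotide twister ribozyme from Oryza sativa, with 97 % wild-type base and 1 % of each other base at each of the 48 positions downstream of the cleavage site. The ribozyme cleaved itself co-transcriptionally during 2 h of in vitro transcription at 37 °C. Reverse transcription with a template-switching oligonucleotide, PCR amplification and deep sequencing followed, and cleavage status came from reads with or without upstream sequence. Relative activity is the fraction cleaved normalised to wild type.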
As to A46U G19U, the self-cleavage amounted to 0.04.

Consider A46U G19C, for which the self-cleavage turned out to be 0.03.

A46U G19A: the self-cleavage was found to be 0.06.

As for A46G G51C, the self-cleavage was determined as 0.04.

Regarding A46G G51U, the self-cleavage is 0.05.

A46G G51A: the self-cleavage amounted to 0.05.

With A46G U18C, the self-cleavage was 0.07.

On to A46G U18G, for which the self-cleavage is 0.13.

Consider A46G U18A, for which the self-cleavage is 0.06.

Turning to A46U C52G, the self-cleavage came to 0.12.

A46U C52A: the self-cleavage came to 0.1.

Consider A46U C52U, for which the self-cleavage amounted to 0.09.

In the case of A46G G45U, the self-cleavage is 0.03.

With A46G G45A, the self-cleavage was 0.06.

For A46G G45C, the self-cleavage worked out at 0.03.

A46G U43G: the self-cleavage is 0.12.

With A46G U43A, the self-cleavage came to 0.06.

Take A46G U43C: the self-cleavage was 0.04.

On to A46G C15U, for which the self-cleavage amounted to 0.04.

A46G C15G: the self-cleavage was 0.04.

Consider A46G C15A, for which the self-cleavage came out at 0.06.

A46G G47A: the self-cleavage came out at 0.06.

As to A46G G47C, the self-cleavage stood at 0.03.

With A46G G47U, the self-cleavage is 0.06.

Consider A46G C32U, for which the self-cleavage worked out at 0.04.

With A46G C32A, the self-cleavage worked out at 0.03.

Consider A46G C32G, for which the self-cleavage is 0.07.

Take A46G C26A: the self-cleavage worked out at 0.03.

With A46G C26U, the self-cleavage stood at 0.04.

Consider A46G C26G, for which the self-cleavage is 0.02.

Turning to A46G C14A, the self-cleavage was 0.03.

As for A46G C14U, the self-cleavage stood at 0.03.

As to A46G C14G, the self-cleavage was 0.04.

On to A46G G30C, for which the self-cleavage was 0.01.

As to A46G G30U, the self-cleavage stood at 0.03.

For A46G G30A, the self-cleavage was found to be 0.02.

A46G C21U: the self-cleavage was found to be 0.09.

As to A46G C21A, the self-cleavage stood at 0.07.

As to A46G C21G, the self-cleavage was 0.02.

As to A46U C26A, the self-cleavage is 0.02.

In the case of A46U C26G, the self-cleavage came out at 0.03.

On to A46U C26U, for which the self-cleavage stood at 0.06.

On to A46U C32A, for which the self-cleavage stood at 0.03.

Take A46U C32U: the self-cleavage amounted to 0.05.

In the case of A46U C32G, the self-cleavage stood at 0.05.

A46G C20U: the self-cleavage amounted to 0.07.

For the variant A46G C20A, the self-cleavage turned out to be 0.09.

For the variant A46G C20G, the self-cleavage came out at 0.04.

With A46G G49C, the self-cleavage amounted to 0.03.

On to A46G G49A, for which the self-cleavage is 0.03.

In the case of A46G G49U, the self-cleavage was determined as 0.03.

In the case of A46U C31G, the self-cleavage came out at 0.04.

Take A46U C31U: the self-cleavage was 0.04.

On to A46U C31A, for which the self-cleavage turned out to be 0.02.

Regarding A46U A7C, the self-cleavage stood at 0.02.

Take A46U A7U: the self-cleavage was 0.04.

A46U A7G: the self-cleavage amounted to 0.07.

As to A46G G53U, the self-cleavage was 0.07.

Regarding A46G G53A, the self-cleavage is 0.07.

Consider A46G G53C, for which the self-cleavage came to 0.03.

As to A46U C9A, the self-cleavage amounted to 0.02.

As to A46U C9G, the self-cleavage came to 0.06.

Take A46U C9U: the self-cleavage amounted to 0.04.

Consider A46G G35U, for which the self-cleavage came to 0.08.

As for A46G G35C, the self-cleavage was determined as 0.05.

As to A46G G35A, the self-cleavage amounted to 0.07.

With A46U G13A, the self-cleavage was determined as 0.03.

In the case of A46U G13C, the self-cleavage is 0.02.

Consider A46U G13U, for which the self-cleavage was 0.01.

Take A46G C11U: the self-cleavage amounted to 0.06.

A46G C11G: the self-cleavage was determined as 0.04.

For A46G C11A, the self-cleavage was found to be 0.06.

With A46G G22A, the self-cleavage stood at 0.08.

On to A46G G22U, for which the self-cleavage came to 0.06.

As to A46G G22C, the self-cleavage was found to be 0.02.

In the case of A46G G50C, the self-cleavage is 0.06.

Take A46G G50A: the self-cleavage came out at 0.08.

In the case of A46G G50U, the self-cleavage came to 0.06.

Take A46G C9U: the self-cleavage is 0.03.

In the case of A46G C9A, the self-cleavage was 0.03.

Regarding A46G C9G, the self-cleavage was determined as 0.07.

Take A46U C33A: the self-cleavage is 0.05.

For the variant A46U C33U, the self-cleavage is 0.06.

For the variant A46U C33G, the self-cleavage turned out to be 0.03.

As for A46G U24C, the self-cleavage was 0.04.

For A46G U24A, the self-cleavage amounted to 0.04.

For the variant A46G U24G, the self-cleavage came to 0.02.

Take A46U C15G: the self-cleavage was found to be 0.08.

As for A46U C15A, the self-cleavage came to 0.05.

In the case of A46U C15U, the self-cleavage came out at 0.06.

Regarding A46G A8G, the self-cleavage worked out at 0.04.

Turning to A46G A8C, the self-cleavage was 0.03.

Turning to A46G A8U, the self-cleavage was 0.03.

Turning to A46U C27U, the self-cleavage turned out to be 0.06.

For A46U C27G, the self-cleavage was 0.03.

For the variant A46U C27A, the self-cleavage worked out at 0.04.

For the variant A46U C25U, the self-cleavage turned out to be 0.06.

On to A46U C25G, for which the self-cleavage was 0.04.

For A46U C25A, the self-cleavage was 0.03.

Regarding A46G G23U, the self-cleavage is 0.03.

For A46G G23A, the self-cleavage was 0.05.

As to A46G G23C, the self-cleavage is 0.02.

For the variant A46G A7U, the self-cleavage was determined as 0.01.

As to A46G A7G, the self-cleavage was 0.05.

In the case of A46G A7C, the self-cleavage is 0.02.

As for A46G C27A, the self-cleavage was 0.05.

For the variant A46G C27G, the self-cleavage came out at 0.04.

A46G C27U: the self-cleavage came to 0.04.

On to A46G C31U, for which the self-cleavage amounted to 0.05.

For the variant A46G C31G, the self-cleavage worked out at 0.03.

As for A46G C31A, the self-cleavage is 0.01.

Regarding A46G U37A, the self-cleavage was found to be 0.05.

In the case of A46G U37C, the self-cleavage turned out to be 0.08.

Regarding A46G U37G, the self-cleavage is 0.09.

As to A46U A8C, the self-cleavage came to 0.03.

Regarding A46U A8U, the self-cleavage was found to be 0.07.

For A46U A8G, the self-cleavage was determined as 0.08.

With A46G G48C, the self-cleavage was determined as 0.03.

On to A46G G48U, for which the self-cleavage is 0.02.

Turning to A46G G48A, the self-cleavage was determined as 0.02.

Consider A46G G34A, for which the self-cleavage worked out at 0.06.

Turning to A46G G34U, the self-cleavage came out at 0.05.

For A46G G34C, the self-cleavage stood at 0.05.

In the case of A46G C33G, the self-cleavage is 0.03.

In the case of A46G C33U, the self-cleavage came to 0.06.

For A46G C33A, the self-cleavage amounted to 0.04.

A46U C21U: the self-cleavage amounted to 0.06.

In the case of A46U C21A, the self-cleavage was determined as 0.07.

Regarding A46U C21G, the self-cleavage is 0.02.

A46G C52A: the self-cleavage is 0.1.

On to A46G C52G, for which the self-cleavage was found to be 0.24.

A46G C52U: the self-cleavage was 0.09.

A46G G19C: the self-cleavage was determined as 0.02.

Regarding A46G G19U, the self-cleavage turned out to be 0.04.

For A46G G19A, the self-cleavage was 0.05.

As for A46G G54C, the self-cleavage was found to be 0.06.

Take A46G G54U: the self-cleavage came out at 0.11.

For the variant A46G G54A, the self-cleavage worked out at 0.07.

Turning to A46G U12G, the self-cleavage was 0.07.

A46G U12C: the self-cleavage is 0.05.

Turning to A46G U12A, the self-cleavage stood at 0.05.

In the case of A46G G44C, the self-cleavage is 0.05.

Take A46G G44U: the self-cleavage stood at 0.07.

Turning to A46G G44A, the self-cleavage worked out at 0.05.

A46C U43A: the self-cleavage was 0.06.

Consider A46C U43G, for which the self-cleavage was found to be 0.05.

With A46C U43C, the self-cleavage was found to be 0.05.

With A46G, the self-cleavage came out at 0.08.

Consider A46U, for which the self-cleavage was found to be 0.08.

A46U C20G: the self-cleavage was 0.05.

For A46U C20A, the self-cleavage was 0.06.

A46U C20U: the self-cleavage worked out at 0.1.

For the variant A46G G42A, the self-cleavage was 0.05.

On to A46G G42C, for which the self-cleavage turned out to be 0.04.

As for A46G G42U, the self-cleavage is 0.04.

Consider A46G G13U, for which the self-cleavage was determined as 0.01.

In the case of A46G G13C, the self-cleavage was 0.02.

As for A46G G13A, the self-cleavage was 0.02.

Turning to A46G C25A, the self-cleavage is 0.02.

In the case of A46G C25G, the self-cleavage was determined as 0.02.

Take A46G C25U: the self-cleavage was 0.05.

On to A46U C11G, for which the self-cleavage was determined as 0.05.

Turning to A46U C11A, the self-cleavage was 0.06.

For A46U C11U, the self-cleavage amounted to 0.08.

For A46U C14U, the self-cleavage amounted to 0.06.

A46U C14A: the self-cleavage was found to be 0.03.

Regarding A46U C14G, the self-cleavage turned out to be 0.03.
